Reference: ChEMBL document CHEMBL2176986, “Selective and potent urea inhibitors of cryptosporidium parvum inosine 5'-monophosphate dehydrogenase” (J Med Chem, 2012)

Legend:
[1] = biological target: T1, Inosine-5'-monophosphate dehydrogenase (Cryptosporidium parvum, UniProt Q8T6T2); assay: Inhibition of Cryptosporidium parvum recombinant IMPDH expressed in Escherichia coli assessed as production of NADH incubated for 5 mins by fluorescence based assay
T1 sequence (Q8T6T2 whole entry): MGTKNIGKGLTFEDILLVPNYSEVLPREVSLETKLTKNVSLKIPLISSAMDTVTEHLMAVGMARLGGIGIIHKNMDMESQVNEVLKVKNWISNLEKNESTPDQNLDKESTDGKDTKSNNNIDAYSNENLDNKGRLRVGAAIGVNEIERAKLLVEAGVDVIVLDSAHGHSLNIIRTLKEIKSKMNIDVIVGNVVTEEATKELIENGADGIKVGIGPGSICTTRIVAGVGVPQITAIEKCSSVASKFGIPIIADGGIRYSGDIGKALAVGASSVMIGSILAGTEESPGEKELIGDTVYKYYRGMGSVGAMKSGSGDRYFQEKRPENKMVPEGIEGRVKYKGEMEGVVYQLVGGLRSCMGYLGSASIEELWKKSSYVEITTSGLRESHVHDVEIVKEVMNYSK
In short: (§1)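 Recombinant CpIMPDH purified from E. coli, 10 nM, preincubated with inhibitor 5 min at room temperature before substrates added. NADH formation followed by fluorescence. Line 3 also includes 0.05% fatty-acid-free BSA.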

[2] = biological target: Inosine-5'-monophosphate dehydrogenase 2 (Homo sapiens, UniProt P12268); assay: Inhibition of human IMPDH 2
[3] = biological target: T1, Inosine-5'-monophosphate dehydrogenase; assay: Inhibition of Cryptosporidium parvum recombinant IMPDH expressed in Escherichia coli assessed as production of NADH in presence of 0.05% fatty acid free BSA incubated for 5 mins by fluorescence based assay; in short: as §1
Toxoplasma gondii [4] = assay: Toxicity against wild type Toxoplasma gondii expressing yellow fluorescent protein infected in human TERT immobilized human foreskin fibroblasts assessed as parasite growth inhibition for 6 to 7 days by fluorescence based assay; assay type: organism-based
In short: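 Parasite lines carrying yellow fluorescent protein were grown on hTERT-immortalized human foreskin fibroblasts. One line depends on C. parvum IMPDH (Toxo/CpIMPDH). The other is wild-type strain RH, which has its own eukaryotic IMPDH. Growth inhibition was taken on a day within exponential growth.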

Toxoplasma gondii [5] = assay: Antiparasitic activity against Toxoplasma gondii expressing Cryptosporidium parvum IMPDH and co-expressing yellow fluorescent protein infected to human TERT immobilized human foreskin fibroblasts assessed as parasite growth inhibition for 6 to 7 days by fluorescence based assay; assay type: functional, organism-based
In short: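 Parasite lines carrying yellow fluorescent protein were grown on hTERT-immortalized human foreskin fibroblasts. One line depends on C. parvum IMPDH (Toxo/CpIMPDH). The other is wild-type strain RH, which has its own eukaryotic IMPDH. Fluorescence (Ex 485, Em 530) was read daily for 6-7 days. Growth inhibition was taken on a day within exponential growth.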

Toxoplasma gondii [6] = assay: Selectivity ratio of EC50 of wild type Toxoplasma gondii to EC50 of Toxoplasma gondii expressing Cryptosporidium parvum IMPDH
In short: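 Selectivity is the EC50 against wild-type RH T. gondii divided by the EC50 against the CpIMPDH-dependent strain. Both were measured by daily YFP fluorescence of parasites on hTERT human foreskin fibroblasts over 6-7 days, with inhibition taken in exponential growth.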

Liver = assay: Half life in mouse liver microsomes; assay type: ADME, Microsome

C=C(C)c1cccc(C(C)(C)NC(=O)Nc2ccc3[nH]c(=O)[nH]c3c2)c1
IC50 [1]: 340 nM
IC50 [2]: > 5000 nM

C=C(C)c1cccc(C(C)(C)NC(=O)Nc2ccc(OC)cc2)c1
IC50 [1]: 9 nM
IC50 [3]: 21 nM
IC50 [2]: ≥ 5000 nM

C/C(=N\O)c1cccc(C(C)(C)NC(=O)Nc2ccc3ccccc3c2)c1
IC50 [1]: 1 nM
IC50 [3]: 2.3 nM
EC50 (Toxoplasma gondii [4]): 5000 nM
EC50 (Toxoplasma gondii [5]): 80 nM
Ratio EC50 (Toxoplasma gondii [6]): 63

CO/N=C(\C)c1cccc(C(C)(C)NC(=O)Nc2ccc(Cl)c(C(N)=O)c2)c1
IC50 [1]: 5 nM
IC50 [3]: 5 nM
EC50 (Toxoplasma gondii [4]): > 25000 nM
EC50 (Toxoplasma gondii [5]): 200 nM
Ratio EC50 (Toxoplasma gondii [6]): >120

CO/N=C(\C)c1cccc(C(C)(C)NC(=O)Nc2ccc3ccccc3c2)c1
IC50 [1]: 1.6 nM
IC50 [3]: 13 nM
EC50 (Toxoplasma gondii [5]): 13 nM

C=C(C)c1cccc(C(C)(C)NC(=O)Nc2cccc3ccccc23)c1
IC50 [1]: > 5000 nM
IC50 [2]: ≥ 5000 nM

C=C(C)c1cccc(C(C)(C)NC(=O)Nc2ccc3ncccc3c2)c1
IC50 [1]: 1.8 nM
IC50 [3]: 4 nM
EC50 (Toxoplasma gondii [4]): 7600 nM
IC50 [2]: ≥ 5000 nM
EC50 (Toxoplasma gondii [5]): 20 nM

C=C(C)c1cccc(C(C)(C)NC(=O)Nc2cnc3ccccc3c2)c1
IC50 [1]: 70 nM
IC50 [3]: 308 nM
EC50 (Toxoplasma gondii [4]): 2000 nM
IC50 [2]: ≥ 5000 nM
EC50 (Toxoplasma gondii [5]): 1100 nM
Ratio EC50 (Toxoplasma gondii [6]): 2.3

C=C(C)c1cccc(C(C)(C)NC(=O)Nc2ccc3ccccc3n2)c1
IC50 [1]: 250 nM
IC50 [3]: 1100 nM
EC50 (Toxoplasma gondii [4]): 3000 nM
IC50 [2]: ≥ 5000 nM
EC50 (Toxoplasma gondii [5]): 3400 nM
Ratio EC50 (Toxoplasma gondii [6]): 0.9

CC(C)(NC(=O)Nc1ccc2[nH]c(=O)[nH]c2c1)c1ccccc1
IC50 [1]: > 5000 nM

CC(C)c1cccc(C(C)(C)NC(=O)Nc2ccc3ccccc3c2)c1
IC50 [1]: > 5000 nM

CC(O)c1cccc(C(C)(C)NC(=O)Nc2ccc(Cl)cc2)c1 (stereo not drawn)
IC50 [1]: 80 nM
IC50 [3]: 120 nM
EC50 (Toxoplasma gondii [4]): 19000 nM
EC50 (Toxoplasma gondii [5]): 900 nM

CC(C)(NC(=O)Nc1ccc(Cl)c(C(N)=O)c1)c1cccc(-c2ccccc2)c1
IC50 [1]: 4 nM
IC50 [3]: 14 nM
EC50 (Toxoplasma gondii [4]): 6000 nM
EC50 (Toxoplasma gondii [5]): 210 nM

CC(C)(NC(=O)Nc1ccc(Cl)cc1)c1ccc(-c2ccccc2)cc1
IC50 [1]: > 5000 nM

CC(=O)c1cccc(C(C)(C)NC(=O)Nc2ccc(Cl)cc2)c1
IC50 [1]: 39 nM
IC50 [3]: 64 nM

CC(=O)c1cccc(C(C)(C)NC(=O)Nc2ccc(Cl)c(C(F)(F)F)c2)c1
IC50 [1]: 9 nM
IC50 [3]: 20 nM
EC50 (Toxoplasma gondii [4]): 3200 nM
EC50 (Toxoplasma gondii [5]): 200 nM
Ratio EC50 (Toxoplasma gondii [6]): 16

CC(=O)c1cccc(C(C)NC(=O)Nc2ccc(Cl)cc2)c1 (stereo not drawn)
IC50 [1]: 70 nM
IC50 [3]: 110 nM
EC50 (Toxoplasma gondii [4]): 8000 nM
EC50 (Toxoplasma gondii [5]): 2300 nM

CC(=O)c1cccc(CNC(=O)Nc2ccc(Cl)cc2)c1
IC50 [1]: 5000 nM
EC50 (Toxoplasma gondii [4]): 7000 nM
EC50 (Toxoplasma gondii [5]): 11000 nM
Ratio EC50 (Toxoplasma gondii [6]): 0.6

NC(=O)c1cc(NC(=O)NC2(c3cccc(-c4ccccc4)c3)CC2)ccc1Cl
IC50 [1]: 40 nM
IC50 [3]: 90 nM
EC50 (Toxoplasma gondii [4]): 9000 nM
EC50 (Toxoplasma gondii [5]): 600 nM
Ratio EC50 (Toxoplasma gondii [6]): 15

C=C(C)c1cccc(C(C)(C)NC(=O)N(C)c2ccc(Cl)cc2)c1
IC50 [1]: 900 nM
IC50 [3]: 5000 nM

CC(=O)c1cccc(C(C)(C)NC(=O)Oc2ccc(Cl)cc2)c1
IC50 [1]: > 5000 nM

CC(=O)c1cccc(C(C)(C)NC(=O)Cc2ccc(Cl)cc2)c1
IC50 [1]: > 5000 nM

CC(=O)c1cccc(C(C)(C)OC(=O)Nc2ccc(Cl)cc2)c1
IC50 [1]: 90 nM
IC50 [3]: 120 nM

C/C(=N\O)c1cccc(C(C)(C)NC(=O)Nc2ccc(Cl)c(C(F)(F)F)c2)c1
t1/2 (Liver): 1.47 h
IC50 [1]: 1 nM
IC50 [3]: 4 nM
EC50 (Toxoplasma gondii [5]): 10 nM

C=C(C)c1cccc(C(C)(C)NC(=O)Nc2ccccc2)c1
IC50 [1]: 250 nM
IC50 [3]: 410 nM
EC50 (Toxoplasma gondii [4]): 6000 nM
IC50 [2]: ≥ 5000 nM
EC50 (Toxoplasma gondii [5]): 770 nM
Ratio EC50 (Toxoplasma gondii [6]): 8

C=C(C)c1cccc(C(C)(C)NC(=O)Nc2ccc(Cl)cc2)c1
IC50 [1]: 20 nM
IC50 [3]: 37 nM
EC50 (Toxoplasma gondii [4]): > 25000 nM
IC50 [2]: ≥ 5000 nM
EC50 (Toxoplasma gondii [5]): 180 nM
Ratio EC50 (Toxoplasma gondii [6]): >140

C=C(C)c1cccc(C(C)(C)NC(=O)Nc2ccc(Br)cc2)c1
IC50 [1]: 10 nM
IC50 [3]: 20 nM
EC50 (Toxoplasma gondii [4]): > 25000 nM
IC50 [2]: ≥ 5000 nM
EC50 (Toxoplasma gondii [5]): 200 nM
Ratio EC50 (Toxoplasma gondii [6]): >120

C=C(C)c1cccc(C(C)(C)NC(=O)Nc2cccc(Cl)c2)c1
IC50 [1]: 70 nM
IC50 [3]: 330 nM
EC50 (Toxoplasma gondii [4]): 402 nM
IC50 [2]: ≥ 5000 nM
EC50 (Toxoplasma gondii [5]): 380 nM
Ratio EC50 (Toxoplasma gondii [6]): 1

C=C(C)c1cccc(C(C)(C)NC(=O)Nc2ccccc2Cl)c1
IC50 [1]: > 5000 nM
IC50 [2]: ≥ 5000 nM

C=C(C)c1cccc(C(C)(C)NC(=O)Nc2ccc(C(C)(C)C)cc2)c1
IC50 [1]: > 5000 nM
EC50 (Toxoplasma gondii [4]): 20000 nM
IC50 [2]: ≥ 5000 nM
EC50 (Toxoplasma gondii [5]): 7200 nM
Ratio EC50 (Toxoplasma gondii [6]): 3

C=C(C)c1cccc(C(C)(C)NC(=O)Nc2ccc(Cl)c(Cl)c2)c1
IC50 [1]: 6 nM
IC50 [3]: 50 nM
EC50 (Toxoplasma gondii [4]): 4000 nM
IC50 [2]: ≥ 5000 nM
EC50 (Toxoplasma gondii [5]): 220 nM
Ratio EC50 (Toxoplasma gondii [6]): 20

C=C(C)c1cccc(C(C)(C)NC(=O)Nc2ccc(Cl)c(C(F)(F)F)c2)c1
IC50 [1]: 4 nM
IC50 [3]: 20 nM
IC50 [2]: ≥ 5000 nM

C=C(C)c1cccc(C(C)(C)NC(=O)Nc2ccc(Cl)c(OC)c2)c1
IC50 [1]: 1.3 nM
IC50 [3]: 5 nM
EC50 (Toxoplasma gondii [4]): 2300 nM
IC50 [2]: ≥ 5000 nM
EC50 (Toxoplasma gondii [5]): 18 nM
Ratio EC50 (Toxoplasma gondii [6]): 127

C=C(C)c1cccc(C(C)(C)NC(=O)Nc2ccc(Cl)c(C(=O)NC)c2)c1
IC50 [1]: 7 nM
IC50 [3]: 14 nM
EC50 (Toxoplasma gondii [4]): 19000 nM
IC50 [2]: ≥ 5000 nM
EC50 (Toxoplasma gondii [5]): 180 nM
Ratio EC50 (Toxoplasma gondii [6]): 100

C=C(C)c1cccc(C(C)(C)NC(=O)Nc2ccc(Cl)c(C(=O)N(C)C)c2)c1
IC50 [1]: 8 nM
IC50 [3]: 11.7 nM
EC50 (Toxoplasma gondii [4]): 9000 nM
IC50 [2]: ≥ 5000 nM
EC50 (Toxoplasma gondii [5]): 90 nM
Ratio EC50 (Toxoplasma gondii [6]): 100

C=C(C)c1cccc(C(C)(C)NC(=O)Nc2ccc3c(c2)OCCO3)c1
IC50 [1]: 7.2 nM
IC50 [3]: 110 nM
EC50 (Toxoplasma gondii [4]): 8000 nM
IC50 [2]: ≥ 5000 nM
EC50 (Toxoplasma gondii [5]): 200 nM
Ratio EC50 (Toxoplasma gondii [6]): 50

C=C(C)c1cccc(C(C)(C)NC(=O)Nc2ccc3ccccc3c2)c1
IC50 [1]: 2.1 nM
IC50 [3]: 40 nM
EC50 (Toxoplasma gondii [4]): > 25000 nM
IC50 [2]: ≥ 5000 nM
EC50 (Toxoplasma gondii [5]): 200 nM
Ratio EC50 (Toxoplasma gondii [6]): >120
